Bioassay records deposited in PubChem BioAssay by The Scripps Research Institute Molecular Screening Center.
Sampled rows, rich in hits. Any-hit rate of the full collection: about 1.7%.
HCV core dimer = HCV core protein dimerization inhibition | TR-FRET GST/Flag-core106 dimerization, 1536-well | inhibition, % at 5 µM | 300,000 compounds, 0.33% hits;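 active = inhibition above the mean of all tested compounds plus 3 SD, set per screening campaign, cut at about 45% in these data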
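Assay system: GST-tagged and Flag-tagged HCV core protein residues 1-106 / Times: compound-protein-antibody incubation 4 h at 22.5 °C / Signal: time-resolved FRET, ex 340 nm, em 617 and 671 nm / Evaluation: % inhibition based on acceptor/donor emission ratio / Benchmarks: wells lacking GST-core106 and wells with excess unlabelled core106 / Repeats: singlicate, one well per compound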
ZTA DNA inh = ZTA (EBV) inhibition in EBNA-1 counter-screen; AID 2234; P03206; 320,000 compounds, 0.15% hits; inhibition, % at 11 µM; ZTA-DNA binding, fluorescence polarization; in the data active = inhibition above about 33%
PP5 primary = blocks human protein phosphatase 5 activity; purified PP5c, OMFP substrate fluorescence; 320,000 compounds, 0.18% hits; inhibition, % at 6.7 µM; P53041;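 active = inhibition above the campaign's mean inhibition across all tested compounds plus 3 SD, cut at about 9.5% in these data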
Target sequence (P53041 whole entry, looked up): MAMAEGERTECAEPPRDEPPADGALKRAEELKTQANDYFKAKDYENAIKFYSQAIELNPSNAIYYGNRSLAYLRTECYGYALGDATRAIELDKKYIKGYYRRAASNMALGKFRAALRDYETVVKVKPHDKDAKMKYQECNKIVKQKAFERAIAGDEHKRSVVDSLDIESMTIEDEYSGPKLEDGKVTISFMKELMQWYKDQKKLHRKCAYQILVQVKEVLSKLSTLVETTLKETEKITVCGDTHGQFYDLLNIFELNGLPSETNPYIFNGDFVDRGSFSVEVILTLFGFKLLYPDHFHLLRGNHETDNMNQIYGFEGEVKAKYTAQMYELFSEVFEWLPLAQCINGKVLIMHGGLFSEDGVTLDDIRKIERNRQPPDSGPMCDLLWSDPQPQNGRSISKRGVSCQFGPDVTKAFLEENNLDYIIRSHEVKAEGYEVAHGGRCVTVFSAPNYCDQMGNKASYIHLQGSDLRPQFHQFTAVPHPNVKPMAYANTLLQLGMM
EBNA-1 inh = blocks EBNA-1 binding to DNA. EBNA-1 DNA binding, fluorescence polarization. 300,000 compounds, 0.34% hits. inhibition, % at 14.8 µM; in the data active = inhibition above about 28%
PP1 counter = PP1-alpha (human) inhibition in PP5 counter-screen; purified PP1alpha, OMFP fluorescence; inhibition, % at 6.7 µM; 320,000 compounds, 0.9% hits; AID 2235;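 active = inhibition above the mean inhibition of all tested compounds plus 3 SD, computed separately for each screening campaign, cut at about 15% in these data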
PP1 inh confirm = confirmation of human PP1 phosphatase inhibitors; shares compounds with PP1 counter; purified PP1alpha, OMFP substrate fluorescence; inhibition, % at 6.7 µM; 1,900 compounds, 52% hits; AID 2358;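 active = mean PP1 inhibition above a set limit taken from the earlier primary screen, cut at about 15% in these data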
PP5 inh counter = inhibits human PP5 phosphatase in PP1 counter-screen; shares compounds with PP1 counter; purified PP5c, OMFP fluorescence; inhibition, % at 6.7 µM; 1,900 compounds, 4% hits; AID 2360;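 active = mean PP5 inhibition over triplicate wells above about 9.5% taken from the earlier PP1 screen, limit read from the data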
Numbers stand for hits; . = inactive; / = no result shown.

SMILES | HCV core dimer | ZTA DNA inh | PP5 primary | EBNA-1 inh | PP1 counter | PP1 inh confirm | PP5 inh counter
O=C(CSc1nc2c([nH]c3ccccc32)c(=O)n1-c1ccccc1)N1CCOCC1 | . | . | . | . | . | / | /
O=C(NCCc1ccccc1)/C(=C\c1ccc([N+](=O)[O-])cc1)NC(=O)c1ccc(Br)cc1 | . | . | . | . | 18 | 22 | .
CCCCOC(=O)c1ccc(NC(=O)c2ccccc2OC)cc1 | . | . | . | . | 64 | . | .
CCN(CC)c1ccc(/C=N/NC(=O)Cc2nnc(NC(=O)Nc3ccccc3)s2)cc1 | . | . | . | . | 20.5 | 25.4 | .
COCCC(=O)N1CCCC(C(=O)c2ccc(C(F)(F)F)cc2)C1 (stereo not given) | . | . | . | . | . | / | /
O=C1NC(NS(=O)(=O)c2ccccc2)(C(F)(F)F)C(=O)N1c1cccc(Cl)c1 (stereo not given) | . | . | . | . | . | / | /
Cc1ccc(-c2nnc(SCC(=O)N/N=C/c3ccc(C)s3)n2-c2ccc(C)cc2)cc1 | . | . | . | . | 20 | . | .
O=C(O)c1cc(-c2cccs2)nn1-c1cccc(Cl)c1 | . | . | . | . | 28.8 | 27.5 | .
NC(=O)CC(NC(=O)Cc1cccc2ccccc12)c1ccc(NC2CCCCC2)c([N+](=O)[O-])c1 (stereo not given) | . | . | . | . | 20 | 24 | .
O=C(Nc1ccccc1C(=O)Nc1ccccc1C(=O)O)c1ccccc1 | . | . | . | . | . | / | /
O=C1N[C@@H](Cc2ccccc2)C(=O)N2[C@H]1C[C@]1([C@]34C[C@H]5C(=O)N[C@@H](Cc6ccccc6)C(=O)N5[C@H]3N(S(=O)(=O)c3ccccc3)c3ccccc34)c3ccccc3N(S(=O)(=O)c3ccccc3)[C@H]21 | 60 | . | . | . | 30 | 23 | .
COc1ccc(NC(=O)NNC(=O)C(O)(c2ccccc2)c2ccccc2)cc1 | . | . | . | . | 21.4 | . | .
Cc1nc(-c2ccccn2)nc(N(C)c2ccccc2)c1Cl | . | . | . | . | 27 | 23 | .
Cc1cc(C)cc(N2CC(C(=O)OCC(=O)Nc3cc(C)on3)CC2=O)c1 (stereo not given) | . | . | . | . | . | / | /
Cc1ccccc1OCCCN1C(=O)C(=O)c2cccc(C)c21 | . | . | . | . | 21 | . | .
O=C(Nc1nnc(-c2ccccc2Cl)o1)c1nc2ccccc2s1 | . | . | . | . | 40 | 31 | .
CCN(Cc1ccccc1)c1ccc(/C=N/N=C(N)N)cc1 | . | . | . | . | 18.2 | . | .
Oc1c(C(Nc2nc3ccccc3s2)c2ccco2)ccc2cccnc12 (stereo not given) | . | . | . | . | 29 | 19 | .
COc1cc(NC(=O)Cc2ccccc2)ccc1NC(=O)c1ccco1 | . | . | . | . | . | / | /
N#Cc1ccsc1NC(=O)COC(=O)C1=NNC(=O)CC1 | / | . | . | / | 19 | . | .
COc1ccc(Nc2nccc(-c3ccc(C#N)cc3)n2)cc1 | . | . | . | . | 20.1 | . | .
CCCCC(=O)NC(c1ccc(N(CC)CC)cc1)c1ccc2cccnc2c1O (stereo not given) | . | . | . | . | 35.5 | 24.0 | .
CC(NC(=O)C1CC1)C(c1cccs1)N1CCN(c2ccccc2)CC1 (stereo not given) | . | . | . | . | 46.6 | . | .
O=C(COc1ccccc1[N+](=O)[O-])N/N=C/C=C/c1ccco1 | . | . | . | . | . | / | /
Cc1ccc(NNc2c(C)nc3ccccc3nc2=O)cc1 | . | . | . | . | . | / | /
SMILES | HCV core dimer | ZTA DNA inh | PP5 primary | EBNA-1 inh | PP1 counter | PP1 inh confirm | PP5 inh counter
Cc1cc(N/N=C/c2ccccc2)nc(NCc2ccccc2)n1 | . | . | . | . | . | / | /
CC(=O)NCCc1ccc(S(=O)(=O)NCc2ccc3c(c2)OCO3)cc1 | . | . | . | . | . | / | /
CCC(CC)c1nnc(NC(=O)COc2ccc3c(C)cc(=O)oc3c2)s1 | . | . | . | . | . | / | /
CN(C)CCN1C(=O)C(=O)/C(=C(/O)c2ccc(S(=O)(=O)N3CCOCC3)cc2)C1c1ccc(F)cc1 (stereo not given) | . | . | . | . | . | / | /
NC(=O)CC(NC(=O)Cc1cccc2ccccc12)c1ccc(NCCOc2ccccc2)c([N+](=O)[O-])c1 (stereo not given) | . | . | . | . | 23 | 27 | .
Cc1[nH][nH]c(=O)c1C(c1c(C)[nH][nH]c1=O)c1cn(Cc2ccc(Cl)c(Cl)c2)c2ccccc12 | . | . | . | . | 18 | 17 | 24
